Screening data from PubChem BioAssay.
Compounds with a hit are over-represented: about 1.4% of the library has one in this group of screens.
PKA-R1A activ = activators of PKA-R1A holoenzyme, primary screen, biochemical, fluorescence polarization, Cy5-IP20, bovine R1A, mouse PKAc | cAMP-dependent protein kinase type I-alpha regulatory subunit (Bos taurus) + … | PKA-R1A dissociation; scaled: DMSO 0%, 113 µM cGMP 100% | activation, % at 11.4 µM | actives 0.083% (n = 340,000);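 active means percent activation above the mean of all tested compounds plus 3 SD, cut at about 19% in these data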;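 further: higher means more PKAc released from R1A so a rise in polarization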
Vif imaging = HIV Vif self-association inhibitors, primary screen, imaging, HEK293T, single point; HEK293T cells, Vif self-association by quenched fluorescence, 24 h; inhibition, % at 7.49 µM; actives 0.35% (n = 340,000); AID 602346, 2012; in the data active means inhibition above about 50%, passing the limit was not always enough; inconclusive means no clear call, values can overlap the other calls; inactive means below about 31%
SR-BI DiI inh = inhibitors of SR-BI mediated HDL lipid uptake, primary screen, ldlA[mSR-BI] cells, fluorescence, single point; inhibition, % at 12.5 µM; Scavenger receptor class B member 1 (Mus musculus), Q61009; ldlA[mSR-BI] CHO cells, DiI-HDL uptake fluorescence, 3 h; AID 488896, 2010; actives 0.96% (n = 320,000);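 active means mean replicate inhibition of at least 70% and a set share of replicates each scoring 70 or more; inconclusive means meets just one of the two criteria; inactive means fails both criteria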;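 further: 0% = median of neutral control wells and 100% = median of positive control wells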
Target sequence (Q61009 whole entry, looked up): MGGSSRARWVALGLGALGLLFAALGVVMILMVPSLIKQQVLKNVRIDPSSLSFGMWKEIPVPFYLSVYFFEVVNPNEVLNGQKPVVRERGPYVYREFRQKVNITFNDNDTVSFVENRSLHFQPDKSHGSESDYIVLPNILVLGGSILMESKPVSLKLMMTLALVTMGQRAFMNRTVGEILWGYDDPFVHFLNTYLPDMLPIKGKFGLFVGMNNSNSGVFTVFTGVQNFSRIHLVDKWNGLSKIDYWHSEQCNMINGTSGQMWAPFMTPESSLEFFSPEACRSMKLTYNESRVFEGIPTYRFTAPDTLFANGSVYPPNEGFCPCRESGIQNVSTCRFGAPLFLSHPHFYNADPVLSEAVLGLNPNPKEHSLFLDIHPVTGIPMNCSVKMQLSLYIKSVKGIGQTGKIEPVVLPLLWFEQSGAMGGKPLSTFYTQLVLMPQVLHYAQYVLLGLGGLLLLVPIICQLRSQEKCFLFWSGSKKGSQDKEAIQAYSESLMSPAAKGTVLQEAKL
PKA-R2B act = activators of PKA-R2B holoenzyme, primary screen, biochemical, fluorescence polarization, Cy5-IP20, human. actives 0.079% (n = 340,000). AID 504700, 2011. cAMP-dependent protein kinase catalytic subunit beta (Homo sapiens) + cAMP-dependent …. PKA-R2B holoenzyme dissociation; R2B truncated from residue 108, S112A mutant; 0% DMSO only, 100% 113 µM cGMP. activation, % at 11.4 µM;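 active means activation above a cutoff set at the mean over all compounds plus 3 SD, cut at about 18% in these data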;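 further: higher means more holoenzyme dissociation and a rise in polarization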
SR-BI DiI-HDL act = activators of SR-BI mediated DiI-HDL uptake, primary screen, ldlA[mSR-BI] CHO cells, DiI fluorescence; 3 h; 100 = double the neutral-control signal; actives 0.096% (n = 320,000); AID 504775, 2011; activation, % at 12.5 µM;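 active means mean replicate activation of at least 60% and every replicate at or above 60%; inconclusive means mean or all-replicate condition met, but not both; inactive means mean below 60% and not all replicates reaching 60%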;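 further: 0% = median plate neutral-control signal and 100% = twice that signal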
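System: CHO ldlA[mSR-BI] cells / Medium: HEPES-buffered (25 mM, pH 7.4) F12 plus 0.5% BSA / Probe or stimulus: labelled HDL, 10 µg/mL / Doses: single compound concentration, delivered by pin transfer / Schedule: 3 h, 37 °C / Measured by: DiI fluorescence, bottom read / Measure: cell-associated DiI fluorescence as measure of HDL uptake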
Active calls of the source: *; ? = inconclusive; . = no result shown.

SMILES | PKA-R1A activ | Vif imaging | SR-BI DiI inh | PKA-R2B act | SR-BI DiI-HDL act
O=c1[nH]cnc2nc(-c3ccccc3)c(-c3ccccc3)nc12 | 4 | 20 | -9 | 5 | 9
CCCC(=O)N1CCCC1(C)C(=O)NCCc1ccccn1 (centres undefined) | . | -5 | . | . | .
CC(Sc1nnc(CN2CCCC2)n1Cc1ccccc1)C(=O)Nc1ccc(F)c(F)c1F (centres undefined) | 12 | -4 | 25 | -10 | -25
Cc1nc2ccc(C(=O)N/N=C/c3cc([N+](=O)[O-])ccc3O)cc2[nH]1 | 10 | -1 | 106* | 0 | -106
CC1(S(=O)(=O)O)CC(=O)c2ccccc2C1=O (centres undefined) | -8 | 174* | 1 | 2 | -1
COC(=O)c1ccc(NCc2cc(O)ccc2O)cc1O | 1 | 85* | -1 | -7 | 1
COc1cc(/C=C2/C(=N)N3C=CSC3=NC2=O)ccc1OCCCOc1c(C)cccc1C | -3 | 10 | 81* | -11 | -81
Cc1ccc(NCc2ccccc2F)cc1 | -3 | -7 | 17 | 6 | -17
O=C(Nc1ccccc1)OCCc1ccccc1 | . | -3 | . | . | .
CN(C)C(=O)C(CCN1CCC(O)(c2ccc(Cl)cc2)CC1)(c1ccccc1)c1ccccc1 | -3 | -3 | -14 | 7 | 14
COc1cc2c(cc1NCc1ccc3c(c1)OCO3)oc1ccccc12 | -3 | -1 | 5 | -9 | 6
COc1ccccc1-n1cnc2cc(NCc3ccccc3O)ccc21 | -7 | -5 | 10 | -12 | -10
COc1ccc(-c2csc(NC(=O)[C@H](C)N3C(=O)C4CC=CCC4C3=O)n2)cc1OC (some centres undefined) | -1 | -8 | 71* | -1 | -71
O=C(COC(=O)c1ccc(O)cc1O)Nc1ccc2ccccc2c1 | -2 | 0 | 8 | 1 | -8
CCCS(=O)(=O)N1CCC(C(=O)NCCC(C)C)CC1 | 1 | 24 | -11 | 0 | 11
COc1cccc(NC(=O)Nc2nc(-c3ccc(OC)c(OC)c3)cs2)c1 | 5 | 1 | 77* | -8 | -77
Cc1ccc2nc(NC(=O)c3ccc(N4C(=O)CCC4=O)cc3)sc2c1 | 8 | -3 | 77* | 6 | -77
COc1ccccc1/C=N/NC(=O)c1ccc(N(C)S(=O)(=O)c2ccccc2)cc1 | -9 | -2 | 84* | 8 | -84
N#Cc1cccc(N2[C@@H](Cc3cc4ccccc4n3Cc3ccccc3)COC[C@H]2Cc2ccc3ccccc3c2)c1 | 9 | -4 | . | -4 | .
CC(=O)c1sc2nc(-c3cccs3)cc(C(F)(F)F)c2c1N | 0 | -57 | 72* | -2 | -72
COc1ccc(NC(=O)c2ccc3nc(-c4ccccc4)c(-c4ccccc4)nc3c2)c(OC)c1 | 4 | 1 | 76* | -8 | -76
O=C(NC1(C(=O)NC2CCCCC2)CCCCC1)c1ccc2c(c1)OCO2 | 4 | 8 | -11 | -2 | 11
Cc1ccc(NC(=O)CN2C(=O)N/C(=C/c3ccc(N4CCOCC4)cc3)C2=O)cc1 | 16 | -2 | 5 | -3 | -5
COc1ccc(CNC(=O)c2ccc3nc(C)c(N(C)Cc4ccc(NC(C)=O)cc4)n3c2)cc1 | . | -6 | . | . | .
C=CCNc1sc(C(=O)c2ccccc2)c(N)c1C#N | -14 | 0 | -3 | -5 | 3
SMILES | PKA-R1A activ | Vif imaging | SR-BI DiI inh | PKA-R2B act | SR-BI DiI-HDL act
Cn1c(C(=O)NN)cc2cc(Oc3ccccc3)ccc21 | 4 | 2 | 79* | -2 | -79
Cn1cccc1-c1cc(C(=O)N/N=C/c2cc(Br)ccc2O)[nH]n1 | 0 | 10 | 105* | -7 | -105
CCCn1c(N)c(N(CCOC)C(=O)c2ccc([N+](=O)[O-])cc2Cl)c(=O)[nH]c1=O | -4 | 67* | . | -5 | .
S=C(NCCCc1cnc[nH]1)NCCCN(Cc1ccc(Cl)cc1)c1ccc(Br)cn1 | . | 32 | . | . | .
Cc1c(Cl)cccc1NC(=O)CC(C(=O)O)C1CCCO1 (centres undefined) | -9 | 98* | -13 | -19 | 13
CC1(C)Cc2c(c(N3CCCC3)nc3sc(C(=O)Nc4ccccc4)c(N)c23)CO1 | 4 | 5 | 76* | -4 | -76
CC(=O)Nc1ccc(NC(=O)c2nc(-c3ccccc3)oc2C)cc1 | -6 | -2 | -1 | -15 | 1
CCCCn1nc2cc(C(=O)NC3CCc4ccccc43)ccc2c1OCC (centres undefined) | 9 | -1 | 77* | 1 | -77
COc1cc2c(cc1NC(=O)CCC(=O)O)oc1ccccc12 | 10 | 15 | -18 | 4 | 18
O=C(CCSc1ccccc1)NCC1CCCO1 (centres undefined) | -9 | 0 | -27 | 5 | 27
Cc1ccc(-n2nc(C)c(=O)c(-c3ccccc3)c2NC(=O)c2cccs2)cc1 | -7 | -7 | -7 | -5 | 7
CCCN(CCC)C1=CC(=[N+]2CCCC2)CC(C)(C)C1 | -3 | 5 | -83 | -6 | 83*
Cc1cccc(/C=C/C(=O)c2ccc([N+](=O)[O-])o2)c1 | 0 | 62* | -11 | 0 | 11
CCOc1ccc(CCNC(=O)CCCn2c(=O)c3cccn3c3cccnc32)cc1OCC | -14 | 8 | 76* | 1 | -76
CC1=CC(C)C2COC(c3ccc[n+](C)c3)C1C2C (centres undefined) | -9 | 2 | -4 | 10 | 4
CN(C)c1ccc(S(=O)(=O)N2CCCCC2)cc1NC(=O)C1=NN(c2ccccc2)C(=O)CC1 | -7 | -4 | 4 | 4 | -4
Cc1ccc(S(=O)(=O)N2C(=O)CCC2C(=O)O/N=C(\N)c2cccc([N+](=O)[O-])c2)cc1 (centres undefined) | -16 | 11 | -21 | -3 | .
